Experimental data from different studies.
Compare with care: the assays were run in different laboratories.

| Compound | cell line | observed | action | technique | time | IC50 [nM] |
| --- | --- | --- | --- | --- | --- | --- |
| COc1cc(-c2[o+]c3cc(O)cc(O)c3cc2O[C@@H]2O[C@H](CO)[C@@H](O)[C@H](O)[C@H]2O)ccc1O | SW780 | cell growth or viability |  | ATP luminescence | 72 h | 137000 |
| COC(=O)CCC1=CC2C=CC=CC1C2C1CCCCC1=O (stereo not shown) | Jurkat | cell growth or viability |  | flow cytometry |  | 159 |
| C[C@H](Nc1ncnc2nc[nH]c12)c1cc2cccc(Cl)c2c(=O)n1-c1ccccc1 | CD4+ T | lymphocyte proliferation | inhibitor |  |  | 100 |
| O=C(O)/C=C/c1ccc(C(c2c[nH]c3ccccc23)c2c[nH]c3ccccc23)s1 | LNCaP | cell growth or viability |  | MTT | 48 h | 55000 |
| NCc1cc2c(-c3ccccc3)n[nH]c2c(Nc2ccccc2)n1 | MIA PaCa-2 | cell growth or viability |  | MTS | 48 h | 2300 |
| CC/C(=C(\c1ccc(O)cc1)c1ccc(OCCN(C)C)cc1)c1ccccc1 | T47D | cell growth or viability |  |  | 5 days | 2160 |
| CC(=O)c1ccc(N=Nc2c(C(=O)O)cc(O)c(O)c2O)cc1 | PaCa-2 | cell growth or viability |  | MTT |  | 12000 |
| c1ccc(CNCc2cc3c(-c4ccccc4)n[nH]c3c(Nc3ccccc3)n2)cc1 | MIA PaCa-2 | cell growth or viability |  | MTS | 48 h | 2600 |
| O=c1c(O)c(-c2cc(O)c(O)c(O)c2)oc2cc(O)cc(O)c12 | SW780 | cell growth or viability |  | ATP luminescence | 72 h | 20900 |
| COc1ccc(-c2nc(OCc3cn(CC(=O)Nc4cccc(OC)c4)nn3)c3ccccc3n2)cc1 | WRL68 | cell growth or viability |  | MTT | 72 h | 82700 |
| COc1cc(Nc2nccc(-c3cnn4nc(OC)ccc34)n2)cc(C(F)(F)F)c1 | COV434 | cell growth or viability |  | ATP luminescence |  | 500 |
| CC(=O)c1cccc(/N=N/c2cc(/C=C/C(=O)O)ccc2O)c1 | PaCa-2 | cell growth or viability |  | MTT |  | > 50000 |
| O=c1c(O[C@@H]2O[C@H](CO)[C@H](O)[C@H](O)[C@H]2O)c(-c2ccc(O)c(O)c2)oc2cc(O)cc(O)c12 | SW780 | cell growth or viability |  | ATP luminescence | 72 h | 136000 |
| Cc1[nH]c(/C=C2\C(=O)Nc3ccc(S(=O)(=O)N(C)c4cccc(Cl)c4)cc32)c(C)c1C(=O)N1CCN(C)CC1 | Rh4 | cell growth or viability |  |  | 72 h | 2210 |
| O=C(O)C(c1c[nH]c2ccccc12)c1c[nH]c2ccccc12 | LNCaP | cell growth or viability |  | MTT | 48 h | > 100000 |
| O=C(O)/C=C/c1ccc(O)cc1 | PaCa-2 | cell growth or viability |  | MTT |  | > 50000 |

| Compound | cell line | observed | action | technique | time | IC50 [nM] |
| --- | --- | --- | --- | --- | --- | --- |
| CC(C)C[C@H](NC(=O)[C@H](Cc1ccccc1)NC(=O)c1cnccn1)B(O)O | LOU-NH91 | cell growth or viability |  | ATP luminescence |  | 11 |
| Cn1cc(C(c2ccc(/C=C/C(=O)O)s2)c2cn(C)c3ccccc23)c2ccccc21 | LNCaP | cell growth or viability |  | MTT | 48 h | > 20000 |
| COc1cccc(C(=O)O[C@@H]2CN3Cc4c(cc5c(c4OC)OCO5)[C@@]24C=C[C@H](OC)C[C@@H]34)c1 | MOLT-4 | cell growth or viability |  | WST-1 |  | > 10000 |
| O=C1CCCCC1C1C2C=CC=CC1/C(=C/c1ccccc1)C2 (stereo not shown) | Jurkat | cell growth or viability |  | flow cytometry |  | 82 |
| COc1nc(OCc2cccc(-c3ccccc3)c2C)ccc1CNCCNC(C)=O | MC-38 | cell growth or viability |  | MTT |  | 2900 |
| COc1cc2c(=O)n(CCN(C)C)c3c4cc5c(cc4ncc3c2cc1OC)OCO5 | RPMI 8402 | cell growth or viability |  | MTT | 96 h | 2 |
| C#Cc1cccc(Nc2ncnc3cc(OCCOC)c(OCCOC)cc23)c1 | PaCa-2 | cell growth or viability |  | MTT |  | 60 |
| N#CCCCC1=CC2C=CC=CC1C2C1CCCCC1=O (stereo not shown) | Jurkat | cell growth or viability |  | flow cytometry |  | 69 |
| CN1CCN(c2ccc3nc(-c4c(N)c5c(F)cccc5[nH]c4=O)[nH]c3c2)CC1 | SW780 | cell growth or viability |  | MTT | 5 days | 450 |
| C[C@@H](Oc1cc(-c2cnn(C3CCNCC3)c2)cnc1N)c1c(Cl)ccc(F)c1Cl | Rh4 | cell growth or viability |  |  | 72 h | 580 |
| Oc1ccc(C(c2c[nH]c3ccccc23)c2c[nH]c3ccccc23)cc1 | LNCaP | cell growth or viability |  | MTT | 48 h | > 100000 |
| COc1ccc(C(=O)O[C@@H]2CN3Cc4c(cc5c(c4OC)OCO5)[C@@]24C=C[C@H](OC)C[C@@H]34)cc1 | MOLT-4 | cell growth or viability |  | WST-1 |  | > 10000 |
| OC[C@H]1O[C@@H](Oc2cc3c(O)cc(O)cc3[o+]c2-c2ccc(O)c(O)c2)[C@H](O)[C@@H](O)[C@H]1O | SW780 | cell growth or viability |  | ATP luminescence | 72 h | 84500 |
| COc1c2c(cc3c1OCO3)[C@]13C=C[C@H](OC)C[C@H]1N(C2)C[C@H]3OC(=O)c1cccc(C)c1 | MOLT-4 | cell growth or viability |  | WST-1 |  | > 10000 |
| COc1cc(N2CCC(N3CCN(C)CC3)CC2)ccc1Nc1ncc(Cl)c(Nc2ccccc2S(=O)(=O)C(C)C)n1 | Rh4 | cell growth or viability |  |  | 72 h | 90 |
